In ChEMBL document CHEMBL4673252, “Discovery and Early Clinical Development of Isobutyl 1-[8-Methoxy-5-(1-oxo-3H-isobenzofuran-5-yl)-[1,2,4]triazolo[1,5-a]pyridin-2-yl]cyclopropanecarboxylate (LEO 39652), a Novel "Dual-Soft" PDE4 Inhibitor for Topical Treatment of Atopic Dermatitis” (J Med Chem, 2020):

What was measured:
[1] = Clearance in human liver microsomes at 0.5 uM incubated for 40 mins in presence of NADPH by LC-MS/MS analysis; type: ADME, Microsome; details: read-out: CLH
Method in brief: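 Human liver microsomes (0.5 mg/mL) with 1 mM NADPH and 0.5 μM test compound, incubated for 40 min. Samples were taken before NADPH and at 5, 10, 20, 40 min, quenched with cold acetonitrile containing internal standard, and analysed by LC-MS/MS. Control incubations in buffer and without NADPH. Apparent clearance was calculated from depletion.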

[2] = Half life in human whole blood at 0.1 uM by LC-MS/MS analysis; type: ADME, tissue-based
[3] = Half life in human keratinocytes at 1 uM by LC-MS/MS analysis; type: ADME, cell-based, Keratinocyte
Method in brief: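 Plated human epidermal keratinocytes (1 × 10⁴ cells/well) with 1 μM compound in duplicate for up to 24 h; sampled at 0, 1, 2, 4, 24 h, acetonitrile precipitation, LC-MS/MS. Controls in growth medium. Half-life reported.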

[4] = Phototoxicity in mouse 3T3 cells; type: cell-based
[5] = Half life in cynomolgus monkey whole blood at 0.1 uM by LC-MS/MS analysis; type: ADME, tissue-based, Macaca fascicularis
[6] = Half life in mini pig whole blood at 0.1 uM by LC-MS/MS analysis; type: ADME, tissue-based, Sus scrofa domesticus
[7] = Half life in rat whole blood at 0.1 uM by LC-MS/MS analysis; type: ADME, tissue-based
[8] = Drug metabolism in rat whole blood assessed as 4-[2-(1-Carboxycyclopropyl)-8-methoxy-[1,2,4]triazolo[1,5-a]-pyridin-5-yl]-2-(hydroxymethyl)benzoic Acid formation at 0.1 uM measured up to 120 mins by LC-MS/MS analysis; type: ADME, tissue-based; details: 2 h
[9] = Clearance in human hepatocytes at 10 uM by UPLC/TOF-MS analysis; type: ADME, cell-based, Hepatocyte
[10] = Clearance in mini pig hepatocytes at 10 uM by UPLC/TOF-MS analysis; type: ADME, cell-based, Sus scrofa domesticus, Hepatocyte; details: read-out: CLH
[11] = Drug exposure in human assessed as ratio of drug level to total AUC at 0.25% of Isobutyl 1-[8-Methoxy-5-(1-oxo-3H-isobenzofuran-5-yl)-[1,2,4]-triazolo[1,5-a]pyridin-2-yl]cyclopropanecarboxylate dosed via topical administration in lipid cream; type: ADME, organism-based; details: in vivo, topical_or_ocular
[12] = Drug exposure in Isobutyl 1-[8-Methoxy-5-(1-oxo-3H-isobenzofuran-5-yl)-[1,2,4]-triazolo[1,5-a]pyridin-2-yl]cyclopropanecarboxylate dosed cynomolgus monkey assessed as ratio of drug level to total AUC; type: ADME, organism-based, Macaca fascicularis; details: in vivo
Method in brief: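 Blood was drawn at 0.25–24 h after infusion start and 6, 12, 24 h after infusion end into EDTA-K3, then plasma stabilized with ascorbic acid. LC-MS/MS quantification of parent and metabolites; noncompartmental PK.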

[13] = Drug exposure in of Isobutyl 1-[8-Methoxy-5-(1-oxo-3H-isobenzofuran-5-yl)-[1,2,4]-triazolo[1,5-a]pyridin-2-yl]cyclopropanecarboxylate dosed Gottingen mini pig assessed as ratio of drug level to total AUC at 0.5 to 2 mg/kg, iv measured up to 24 hrs by LC-MS/MS analysis; type: ADME, organism-based, Sus scrofa domesticus; details: in vivo, dose 0.5-2 mg/kg
[14] = Drug exposure in of Isobutyl 1-[8-Methoxy-5-(1-oxo-3H-isobenzofuran-5-yl)-[1,2,4]-triazolo[1,5-a]pyridin-2-yl]cyclopropanecarboxylate dosed Sprague-Dawley rat assessed as ratio of drug level to total AUC at 0.075 mg/kg, iv measured up to 30 mins by LC-MS/MS analysis; type: ADME, organism-based; details: in vivo, 0.5 h
Method in brief: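 Male Sprague Dawley rats (n = 3) received a single iv injection of 0.075 mg/kg (50 μg/mL, 1.5 mL/kg) in 20% cyclodextrin. Blood was taken from the tongue vein at 1, 3, 6, 9, 12, 15 and 30 min into lithium-heparin, diluted 1:1 with heparin water, and analysed by LC-MS/MS for parent and metabolites.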

[15] = Drug exposure in skin of Gottingen mini pig at 0.25% dosed topically as monoglyceride cream measured after 24 hrs by LC-MS/MS analysis; type: ADME, organism-based, Sus scrofa domesticus, Skin of body; details: in vivo, topical_or_ocular
Method in brief: (§1)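 Female Göttingen minipigs received single topical application of 1 or 2.5 mg/g monoglyceride cream at 10 μL/cm² over 4 cm² of belly/flank; excess removed. At 24 h sites were tape stripped (2 + 10 strips), 8 mm punch biopsies were taken and snap frozen, then homogenized, acetonitrile precipitated and analysed by LC-MS/MS; n = 2.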

[16] = Drug exposure in skin of Gottingen mini pig at 0.1% dosed topically as monoglyceride cream measured after 24 hrs by LC-MS/MS analysis; type: ADME, organism-based, Sus scrofa domesticus, Skin of body; details: in vivo, topical_or_ocular; method in brief: as §1
[17] = Cmax in cynomolgus monkey at 30 mg/kg, sc dosed as single administration; type: ADME, organism-based, Macaca fascicularis; set-up: route subcutaneous, dose 30 mg/kg; details: in vivo, read-out: Cmax
Method in brief: (§2)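 Single subcutaneous dose of 30 mg/kg.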

[18] = Cmax in human patient with atopic dermatitis at 0.25% dosed topically as lipid cream; type: ADME, organism-based; set-up: dose 0.25 %; details: in vivo, topical or ocular
[19] = AUC (0 to 24 hrs) in cynomolgus monkey at 30 mg/kg, sc dosed as single administration; type: ADME, organism-based, Macaca fascicularis; set-up: time < 24 hr, route subcutaneous, dose 30 mg/kg; details: in vivo; method in brief: as §2
[20] = AUC (0 to 24 hrs) in human patient with atopic dermatitis at 0.25% dosed topically as lipid cream; type: ADME, organism-based; set-up: time < 24 hr, dose 0.25 %; details: in vivo, topical or ocular
[21] = test system: TK6; assay: Genotoxicity in human TK6 cells in absence of S9 fraction by GreenScreen assay; type: toxicity, cell-based

CC[C@@H](C)OC(=O)C1(c2nc3c(OC)ccc(-c4ccc5c(c4)COC5=O)n3n2)CC1
CLint scaled at 0.5 µM [1]: > 200 mL/min/kg
half-life at 0.1 µM [2]: 13 min
half-life at 1 µM [3]: > 720 min
Activity [4]: Toxic

COc1ccc(-c2ccc(C(=O)O)c(CO)c2)n2nc(C3(C(=O)OCC(C)C)CC3)nc12
CLint scaled at 0.5 µM [1]: > 167 mL/min/kg
half-life at 0.1 µM [2]: > 60 min
half-life at 1 µM [3]: > 720 min
half-life at 0.1 µM [5]: > 60 min
half-life at 0.1 µM [6]: > 60 min
half-life at 0.1 µM [7]: 34 min
Drug metabolism [8]: Metabolite_Detected
CLhep predicted at 10 µM [9]: 13 mL/min/kg
CLint scaled at 10 µM [10]: 21 mL/min/kg
Drug uptake [11]: 12%
Drug uptake [12]: 36%
Drug uptake [13]: 15%
Drug uptake [14]: 26%
Drug uptake [15]: 2 µM
Drug uptake [16]: 0.6 µM
Cmax [17]: 749 ng/mL
Cmax [18]: 0.299 ng/mL
AUC(0-t) at 24 h [19]: 932 ng·h/mL
AUC(0-t) at 24 h [20]: 4.18 ng·h/mL

COc1ccc(-c2ccc3c(c2)COC3=O)n2nc(C3(C(=O)OC4CCOCC4)CC3)nc12
CLint scaled at 0.5 µM [1]: 97 mL/min/kg
half-life at 0.1 µM [2]: 10 min
half-life at 1 µM [3]: > 720 min
Activity [21]: Toxic
